The list is a sample of the results.
Apaf-1 act: activates human Apaf-1 apoptosome; O14727; Apaf-1 apoptosome caspase-3 activation, DEVD-Rh110 fluorescence; active compounds read low; activity change, negative = activation, % at 20 µM; hit rate 0.31% among 330,000; AID 489031;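 active = activity change at or below -40% at 20 µM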
Target sequence (O14727 whole entry, looked up): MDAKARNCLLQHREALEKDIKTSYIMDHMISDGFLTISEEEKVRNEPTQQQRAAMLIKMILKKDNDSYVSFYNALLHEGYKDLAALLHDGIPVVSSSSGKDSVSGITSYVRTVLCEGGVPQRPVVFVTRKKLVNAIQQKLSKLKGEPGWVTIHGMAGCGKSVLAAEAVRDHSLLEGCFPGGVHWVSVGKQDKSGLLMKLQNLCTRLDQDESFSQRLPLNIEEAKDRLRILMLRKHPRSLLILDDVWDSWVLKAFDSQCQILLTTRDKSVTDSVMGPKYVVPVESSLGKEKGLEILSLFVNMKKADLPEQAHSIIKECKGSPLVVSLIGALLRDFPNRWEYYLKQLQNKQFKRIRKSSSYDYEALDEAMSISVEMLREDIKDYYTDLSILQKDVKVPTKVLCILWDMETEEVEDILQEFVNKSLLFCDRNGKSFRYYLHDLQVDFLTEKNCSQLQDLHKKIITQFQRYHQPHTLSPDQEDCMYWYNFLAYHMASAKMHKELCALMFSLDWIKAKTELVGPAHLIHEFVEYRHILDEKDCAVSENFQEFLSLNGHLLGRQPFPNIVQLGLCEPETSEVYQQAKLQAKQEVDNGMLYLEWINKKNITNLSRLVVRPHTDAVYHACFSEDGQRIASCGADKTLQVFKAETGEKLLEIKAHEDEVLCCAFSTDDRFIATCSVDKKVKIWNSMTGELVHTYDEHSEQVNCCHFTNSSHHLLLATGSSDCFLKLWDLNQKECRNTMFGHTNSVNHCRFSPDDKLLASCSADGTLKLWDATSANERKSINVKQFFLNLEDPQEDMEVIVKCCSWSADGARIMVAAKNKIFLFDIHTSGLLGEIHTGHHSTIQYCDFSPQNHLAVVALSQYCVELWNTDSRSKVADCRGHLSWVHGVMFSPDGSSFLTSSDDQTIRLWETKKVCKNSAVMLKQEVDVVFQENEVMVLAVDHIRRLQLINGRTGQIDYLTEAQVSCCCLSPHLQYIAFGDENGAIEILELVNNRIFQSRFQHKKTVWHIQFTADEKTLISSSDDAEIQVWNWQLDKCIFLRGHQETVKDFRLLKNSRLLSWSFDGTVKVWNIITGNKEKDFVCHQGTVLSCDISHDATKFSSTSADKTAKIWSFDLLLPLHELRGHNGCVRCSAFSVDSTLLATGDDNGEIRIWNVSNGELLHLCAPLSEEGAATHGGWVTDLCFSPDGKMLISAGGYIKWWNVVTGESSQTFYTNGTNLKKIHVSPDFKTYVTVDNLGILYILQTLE
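Material: reconstituted apoptosome of Apaf-1, cytochrome c, caspase-9, procaspase-3; times: 30 min preincubation, 50 min reaction, room temperature; measured by: fluorescence, 540 nm emission, 480 nm excitation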
Rh110 interf act: interferes with Rh110 fluorescence, flagging false Apaf-1 activators; shares compounds with Apaf-1 act; Rh110 fluorescence interference, quenched caspase reaction, Ex480/Em540; fluorescence interference (activity change), % at 20 µM, hits read low; 980 tested, under 10 active;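 active = mean activity change at or below -40% when tested at 20 µM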
Apaf-1 act conf: confirmation of human Apaf-1 activators | activity change, negative = activation, % at 20 µM | shares compounds with Apaf-1 act | reconstituted apoptosome caspase-3 activity, DEVD-Rh110 fluorescence; active compounds read low | hit rate 5% among 980;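 active = mean activity change at or below -40%, meaning activation of 40% or more, at 20 µM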
Apaf1 act interf: counter-screen for Apaf-1 activators: fluorescence interference, dose response | EC50, µM | shares compounds with Apaf-1 act | AID 588592 | fluorescence interference counterscreen, Apaf-1 activator assay | 55 tested, under 10 active; call rule not given here
Numbers without * were called inactive; . = not tested or not shown.

SMILES	Apaf-1 act	Rh110 interf act	Apaf-1 act conf	others
COc1ccc(S(=O)(=O)N2CCCCCC2)cc1C(=O)N(C)Cc1c(F)cccc1Cl	42.6	.	.
O=C(OCc1nnc(-c2ccccc2)o1)c1ccc([N+](=O)[O-])s1	47.2	.	.
CCOc1ccc(NC(=O)CN(C)C(=O)c2ccccc2OCc2c(C)noc2C)cc1OCC	57.3	.	.
COc1cccc(OC)c1-c1nn2c(-c3cc(-c4ccccc4)n[nH]3)nnc2s1	53.1	.	.
COc1ccc2cc1Oc1ccc(cc1)C[C@H]1c3c(cc(OC)c4c3Oc3c(ccc5c3[C@H](C2)N(C)CC5)O4)CCN1C	59.5	.	.
COCCn1c(N)c(C(=O)NCc2cccs2)c2nc3ccccc3nc21	95.2	.	.
CCC(C)Nc1ccc(NC(C)CC)cc1 (configuration not stated)	42.7	.	.
COC(=O)C1=C(C)N(Cc2ccccc2)C(=NCCc2ccccn2)N[C@H]1c1cccc(C(F)(F)F)c1	48.4	.	.
COC(=O)CCC(=O)N1CN2CN(C(=O)CCC(=O)OC)CC([N+](=O)[O-])(C2)C1	-152.2*	2.2	7.2
CCOC(=O)C1CCCN(C(=O)c2cccc(S(=O)(=O)N(C)c3c(C)n(C)n(-c4ccccc4)c3=O)c2)C1 (configuration not stated)	49.1	.	.
COc1cc2c(C#N)c(N3CCc4ccccc4C3)nc(N)c2c(N)n1	94.3	.	.
O=C1Cc2ccccc2C(=O)N1OCc1ccc(Cl)cc1Cl	67.6	.	.
CC(C)Oc1ccc(C(=O)NC2(C(F)(F)F)NC(=O)N(CCCc3ccccc3)C2=O)cc1 (configuration not stated)	-44.5*	6.4	16.6
COCCN1C=C2C(=O)C(C)(OC(=O)CCC(=O)OC)C(=O)C(Br)=C2C=C1c1ccc(OC)cc1 (configuration not stated)	77.1	.	.	Apaf1 act interf=>100
O=c1ccc2cc3c([nH]c4ccc(Br)cc43)oc-2c1O	85.3	.	.
Cc1[nH]n(-c2ccc([N+](=O)[O-])cc2)c(=O)c1/C=N/N1CCOCC1	44.5	.	.
COc1cccc(-c2sc3ccc(OC)cc3c2-c2ccc(OCCN(C)C)cc2)c1	75.4	.	.
COc1ccc(-n2nc(C(=O)NCC(=O)NC3CCCCCC3)c3ccccc3c2=O)c(OC)c1	47.9	.	.
CCCCCCOC(=O)C[N+](C)(C)CCOC1CC2CCC1(C)C2(C)C (configuration not stated)	52.4	.	.
O=C(Cn1ncn2c(cc3ccccc32)c1=O)NCCc1cccs1	-392.3*	6.1	7.0
CCN1/C(=C/C(C)=C/c2sc3ccccc3[n+]2CC)Sc2ccccc21	52.7	.	.
CCN1CCN(S(=O)(=O)c2ccc(Cl)c(C(=O)Nc3ccccc3N3CCCC3)c2)CC1	-74.2*	10.8	12.7
O=c1cc(-c2cc3ccccc3o2)c2cc(O)ccc2o1	-234.4*	10.8	18.1
C#CCOCCOCCOCCNc1nc(N2CCN(C(=O)CCCCCCCCCCNC(=O)[C@H]([C@@H](C)CC)n3cc(CCCCN=C(N)N)nn3)CC2)nc(N2CCN(C(=O)CCCCCCCCCCNC(=O)[C@H](CO)n3cc(CCCCCN)nn3)CC2)n1	85.1	.	.
CNC(=O)NCC12CC3CC(CC(C3)C1)C2	-293.1*	9.6	10.2
SMILES	Apaf-1 act	Rh110 interf act	Apaf-1 act conf	others
Nc1c(Br)cc(Br)cc1CNC1CCC(O)CC1 (configuration not stated)	10.8	.	.
Cc1c(C(=O)N(CCc2ccccc2)Cc2ccccc2)cccc1[N+](=O)[O-]	41.3	.	.
CN(C)S(=O)(=O)Oc1cccc(C(=O)Nc2ccc(Cl)c(Cl)c2)c1	-40.4*	2.3	14.3
O=S(=O)(c1ccc(NC(=S)Nc2ccc(OC(F)F)cc2)cc1)N1CCOCC1	-65.6*	10.3	17.6
Cc1ccc(S(=O)(=O)N2CCN(C(=O)COC(=O)c3ccc([N+](=O)[O-])o3)CC2)c(C)c1	59.3	.	.
Cc1ccc(CN2CC(C(=O)N3CCN(S(=O)(=O)c4ccc(C)cc4C)CC3)CC2=O)cc1 (configuration not stated)	48.4	.	.
Cc1ccc(C)c(NC(=S)NC(NC(=O)OCc2ccccc2)C(Cl)(Cl)Cl)c1 (configuration not stated)	-41.5*	4.9	13.8
C=CCN1C=C2C(=O)C(C)(OC(=O)CCC(=O)OC)C(=O)C=C2C=C1C1CC1 (configuration not stated)	43.0	.	.
C=CCn1c(COc2cccc(C)c2)nnc1SC(C)C(=O)NC1CC1 (configuration not stated)	41.2	.	.
CCN1CCN(S(=O)(=O)c2ccc(Cl)c(C(=O)N(C)Cc3cccs3)c2)CC1	57.8	.	.
CC[C@H](C)[C@@H]1NC(=O)[C@H]([C@@H](C)CC)NC(=O)[C@@H](CC(C)C)NC(=O)[C@H](Cc2ccccc2)NC(=O)[C@H](Cc2ccccc2)NC(=O)[C@@H]2CCCN2C(=O)[C@@H]2CCCN2C(=O)[C@H](C(C)C)NC(=O)[C@H](CC(C)C)NC1=O	53.7	.	.
COc1cc(Br)c(C(=O)c2nccc3cc(OC)c(OC)cc23)cc1OC	88.8	.	.
O=S(=O)(Nc1cccc(-c2nc3cccnc3s2)c1)c1ccc2c(c1)OCCO2	-103.6*	2.1	9.8
COc1ccc(-n2nc3c(N4CCC(C(=O)NCc5ccccc5C)CC4)nnc(C)c3c2C)cc1	59.0	.	.
COc1ccccc1C(C)NC(=O)C1CCN(S(=O)(=O)c2cccs2)CC1 (configuration not stated)	-53.4*	13.4	14.2
COc1ccc2[nH]c3c(=O)n(/N=C/c4ccc(OC)c(CN5CCCC5)c4)c(C)nc3c2c1	43.1	.	.
CN(C)CCCN1c2ccccc2Sc2ccc(Cl)cc21	42.5	.	.
CSc1ccc2c(c1)C(N1CCN(C)CC1)Cc1ccccc1S2 (configuration not stated)	47.8	.	.
CCCCCCCCCCCCCCCC[N+](C)(C)CC	87.5	.	.
CCCc1cc(C(=O)Nc2sc(C(C)=O)c(C)c2C(=O)OCC)no1	-192.1*	-6.6	8.4
Cc1[nH]n(-c2ccccc2)c(=O)c1/C=N\NC(=O)C1COc2ccccc2O1 (configuration not stated)	53.9	.	.
COc1cc2cc(NC(C)=O)cc(NCc3ccccc3)c2cc1OC	87.6	.	.
O=C(NNC(=O)C1CC1)c1ccccc1[N+](=O)[O-]	-59.9*	0.4	9.4
CCCC[n+]1ccn(C2=C([O-])c3ccccc3C(=O)/C2=N\S(=O)(=O)c2ccccc2)c1	59.0	.	.
CCN(CC)CCNC(=O)c1ccc(NC(=O)C2CC(=O)N(CCc3ccc(OC)c(OC)c3)C2)cc1 (configuration not stated)	47.2	.	.
SMILES	Apaf-1 act	Rh110 interf act	Apaf-1 act conf	others
CC1=NN(Cc2ccccc2)C(=O)C1	64.9	.	.
O=C1CCCC2=C1C1(O)C(=O)c3ccccc3C1(O)O2 (configuration not stated)	92.1	.	.
O=C1O/C(=C\C(=O)N2CCOCC2)c2ccccc21	-141.0*	2.1	0.3
O=C(N/N=C\c1ccc(-c2ccccc2[N+](=O)[O-])o1)C1COc2cc3ccccc3cc2O1 (configuration not stated)	81.0	.	.
COCCN(CCOC)Cc1c(O)ccc2c3c(c(=O)oc12)CCC3	-336.1*	3.1	4.3
Cc1cc(C)n(-c2cc(Cl)cc(Cl)c2)c(=O)c1C#N	-403.0*	11.6	10.6
C=CCC[C@@H](Cc1ccc(F)cc1)C(=O)OC[C@@H]1CCCN1C(=O)[C@H](CC=C)CC(=O)N[C@H](CO)Cc1ccccc1	43.1	.	.
CCOc1cc(/C=C2\C(=O)N(c3nc(-c4ccc(Br)cc4)cs3)N=C2c2ccccc2)ccc1O	53.4	.	.
